# Most compounds without a hit are left out; they make up all but 2.1% or so of the library.
# PKD1 inh: inhibitors of human PKD1 kinase, biochemical, fluorescence polarization; actives 0.056% (n = 200,000); Serine/threonine-protein kinase D1 (Homo sapiens), Q15139; inhibition, % (concentration not given with the values); PKD1 kinase fluorescence polarization assay; in the data active means inhibition above about 50%
# Target sequence (Q15139 whole entry, looked up): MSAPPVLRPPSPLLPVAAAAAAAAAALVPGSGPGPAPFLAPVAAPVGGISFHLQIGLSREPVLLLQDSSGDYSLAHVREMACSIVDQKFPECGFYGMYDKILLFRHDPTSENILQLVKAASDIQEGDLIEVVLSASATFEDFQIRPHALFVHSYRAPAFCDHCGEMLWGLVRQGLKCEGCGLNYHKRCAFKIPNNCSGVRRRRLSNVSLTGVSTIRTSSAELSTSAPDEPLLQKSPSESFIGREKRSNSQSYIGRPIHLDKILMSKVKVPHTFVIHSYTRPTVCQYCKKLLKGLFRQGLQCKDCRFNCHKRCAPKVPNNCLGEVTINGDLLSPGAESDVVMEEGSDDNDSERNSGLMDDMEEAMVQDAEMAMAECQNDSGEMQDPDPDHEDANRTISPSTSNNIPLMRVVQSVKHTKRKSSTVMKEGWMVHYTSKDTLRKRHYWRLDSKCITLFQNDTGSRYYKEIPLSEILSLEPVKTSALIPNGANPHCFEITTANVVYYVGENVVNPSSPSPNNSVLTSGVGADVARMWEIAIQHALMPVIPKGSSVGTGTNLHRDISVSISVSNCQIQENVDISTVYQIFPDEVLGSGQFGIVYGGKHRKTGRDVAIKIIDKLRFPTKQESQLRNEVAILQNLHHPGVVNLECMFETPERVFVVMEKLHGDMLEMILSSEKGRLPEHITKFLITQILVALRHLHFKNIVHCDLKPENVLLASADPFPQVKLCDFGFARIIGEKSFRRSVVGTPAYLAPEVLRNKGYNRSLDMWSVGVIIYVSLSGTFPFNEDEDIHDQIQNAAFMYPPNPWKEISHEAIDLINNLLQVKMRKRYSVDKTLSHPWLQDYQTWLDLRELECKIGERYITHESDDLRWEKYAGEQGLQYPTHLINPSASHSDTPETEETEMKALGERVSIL
# Insulin prom inh: inhibitors of insulin promoter-driven GFP, primary screen, imaging, TRM-6 cells, eGFP reporter, cell count. actives 0.9% (n = 130,000). inhibition, % at 2 µM. reporter expression induced with tamoxifen. AID 1273, 2008;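 active means inhibition above the mean plus 3 SD, with well images judged a real hit on visual review, cut at about 60% in these data, passing the limit was not always enough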
# Arbovirus inh: antivirals against arbovirus infection, primary screen, cell-based, full library, 10K replicate subset | arbovirus infection cell-based antiviral screen | inhibition, % at 10 µM | actives 0.37% (n = 200,000) | AID 1251, 2008; in the data active means inhibition above about 30%
# Insulin prom up: insulin promoter activators in MIN6 cells, imaging, high-content screening, mouse beta cells | MIN6 insulin promoter-GFP reporter; stronger effect = higher value | z-score at 5 µM | actives 0.3% (n = 190,000) | AID 1625, 2009;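 active means z-score above 3 at 5 µM with at least 500 cells counted in the well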
# Autophagy HCS: autophagy modulators in MEF cells, primary screen, imaging, high-content, MEF GFP-LC3; MEF GFP-LC3 puncta imaging; test concentration mostly 10 µM; calls only at 10 µM (by protocol); actives 0.98% (n = 190,000); AID 463193, 2010;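 active means percentage of spot-positive cells more than 3 SD above its plate mean, without a fluorescence outlier flag or 80% toxicity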;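 further: spot-positive cell cutoff set from DMSO-treated cells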
# RBBP9 inhibitor: human RBBP9 inhibitors, primary screen, biochemical, fluorescence polarization, FP-Rh probe, HTS; recombinant RBBP9; inhibition, % at 7.94 µM; actives 0.2% (n = 220,000); AID 1515, 2009;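 active means inhibition above the campaign mean of all tested compounds plus 3 SD, cut at about 14% in these data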;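 further: plate controls were DMSO wells with RBBP9 for no effect and wells lacking RBBP9 protein for full effect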
#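 Measured by: FP readout at 525/598 nm; material: recombinant human RBBP9; also added: Serine-hydrolase probe FP-Rh, 375 nM pre-mixing; medium: Tris buffer pH 8.0, NaCl, Pluronic; replication: one well per compound; doses: one concentration, 7.94 µM nominal, 0.794% DMSO; timing: preincubation 30 min plus labeling 45 min at 25 °C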
# Active calls of the source: *; i = inactive; · = no result shown; + = active, no number.
SMILES,PKD1 inh,Insulin prom inh,Arbovirus inh,Insulin prom up,Autophagy HCS,RBBP9 inhibitor
Cc1csc(=N)n1-c1ccc(Cl)cc1,-6,91*,-12,0.33,i,-3
O=C(CCl)Nc1c[nH]c(=O)[nH]c1=O,-3,·,9,0.33,i,-9
CCCC1=NN2C(=N)/C(=C\c3cc(C)n(Cc4ccccc4)c3C)C(=O)N=C2S1,·,·,·,0.01,·,-10
Cc1cc(C)nc(SCCC(=O)N2CCOCC2)n1,1,25,-1,·,i,-3
CCOC(=O)N1CCN(C(=O)CSc2ccc(-c3ccccc3)nn2)CC1,4,-3,1,·,i,-3
CCOC(=O)Cn1nc(C)c(NC(=O)COc2ccc([N+](=O)[O-])cc2)c1C,-7,0,-3,-0.06,i,-2
COC(=O)c1ccc(NC(=O)CN2CCN(c3ccc(Cl)cc3)CC2)cc1,-7,·,-7,1.7,+,2
O=C(O/N=C1\CCCc2ccccc21)c1cccc(Cl)c1,11,-9,-6,-0.05,i,-7
CCOC(=O)/C(=C\c1ccccc1)C(=O)c1cc(C(C)=O)c(Nc2ccccc2)s1,-7,-29,-32,0.71,+,-10
O=C(Cn1cnc2sc(-c3ccccc3)cc2c1=O)NCCc1ccccc1,-2,14,-29,-0.02,i,-5
Cc1cc(Oc2ccccc2)nc(N)n1,-7,-124,-3,-0.44,i,-5
CCOC(=O)C(C)n1cnc2c(oc3ccccc32)c1=O (stereo not given),-5,25,1,-0.46,i,-6
O=C(/C=C/c1cccs1)Nc1scc(-c2ccccc2)c1C(=O)O,-1,7,74*,-0.26,i,-3
Clc1ccccc1-c1nc2ccccc2c2nc3ccccc3n12,1,18,-8,-0.18,+,-5
Cc1noc(C)c1CSc1nc2ccccc2n1C,-7,43,-1,-0.09,+,2
CN(C)Cc1c(O)c(Cl)cc2c3c(c(=O)oc12)CCCC3,-1,-14,32*,·,i,-1
Fc1cccc(Cl)c1CSc1nnnn1-c1ccc2c(c1)OCO2,4,-3,-9,0.4,i,-1
COc1cc(NC(=O)CCCC(=O)OCC(F)(F)C(F)F)nc(OC)n1,-15,·,106*,0.82,i,-5
COc1cccc(NC(=O)c2ccc(NCCCN3CC(C)CC(C)C3)c([N+](=O)[O-])c2)c1 (stereo not given),-3,-25,8,-0.81,+,-4
O=C(NCC1CCCCC1)c1cc([N+](=O)[O-])ccc1N1CCOCC1,1,·,2,-0.84,i,0
Cc1nnc2sc(SCc3cccc(Cl)c3)nn2c1=O,-3,17,31*,-0.19,i,-5
CCN(CC)CCCNC(=O)c1sc2nc(-c3ccc(F)cc3)cn2c1C,-8,·,-39,0.67,+,-1
O=C1OC(N2CCN(C/C=C/c3ccccc3)CC2)c2ccccc21 (stereo not given),-8,83*,-2,-0.15,i,-10
CSC1=NSC2=NC(=O)/C(=C\c3cccs3)C(=N)N12,13,79*,41*,0.03,i,-2
CC1CCC(C(C)C)C(OC(=O)C[n+]2cc(-c3ccc(Cl)cc3)n3c2CCCCC3)C1 (stereo not given),-7,·,-33,-4.3,+,2
O=[N+]([O-])c1cccc(-c2cn3nc(-c4ccccc4)c(-c4ccccc4)nc3n2)c1,·,·,·,-0.15,·,-16
CCN(CC)c1ccc(/C=N/N=C(c2ccccc2)c2ccccc2)c(O)c1,-6,-43,0,2.3,+,-7
CC(C)NC(=O)/C(C#N)=C\c1ccc(N(C)C)o1,-4,i,-7,12*,i,-2
CC1CCC/C(=C\Nc2ccc(O)cc2)C1=O (stereo not given),0,50,-24,0.6,i,14*
N=c1n(Cc2ccccc2)c2ccccc2n1CC(O)COc1ccccc1 (stereo not given),-22,-21,-41,-2.4,i,-5

# Screening data deposited in PubChem BioAssay by several laboratories.
